# ChEMBL document CHEMBL1909591, “Design, synthesis, and SAR studies of novel polycyclic acids as potent and selective inhibitors of human 11β-hydroxysteroid dehydrogenase type 1 (11β-HSD-1)” (Bioorg Med Chem Lett, 2011)
# Active and inactive are the calls of the source. The rule behind the calls is not given here.
# Legend:
# [1] = target: Voltage-gated inwardly rectifying potassium channel KCNH2 (Homo sapiens, UniProt Q12809); experiment: Inhibition of human ERG
# [2] = AUC (0 to 8 hrs) in mouse at 30 umol/kg; assay type: ADME, organism-based; parameters: time < 8 hr, dose 30 umol/kg; details: plasma
# Procedure, shortened: (§1)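 Oral dosing in mice, with the compound in water containing 0.5% methocel and 0.1% Tween 80. Plasma concentrations were measured at 1, 4 and 8 h after dosing.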
# Cytochrome P450 2C19 = Cytochrome P450 2C19 (Homo sapiens, UniProt P33261); experiment: Inhibition of CYP2C19; assay type: ADME
# [3] = Metabolic stability in mouse liver microsomes assessed as compound remaining after 10 mins; assay type: ADME, Microsome; details: liver microsomes, read-out: Stability
# Cytochrome P450 1A2 = target: T1, Cytochrome P450 1A2 (Homo sapiens, UniProt P05177); experiment: Inhibition of CYP1A2; assay type: ADME
# T1 sequence (P05177 whole entry): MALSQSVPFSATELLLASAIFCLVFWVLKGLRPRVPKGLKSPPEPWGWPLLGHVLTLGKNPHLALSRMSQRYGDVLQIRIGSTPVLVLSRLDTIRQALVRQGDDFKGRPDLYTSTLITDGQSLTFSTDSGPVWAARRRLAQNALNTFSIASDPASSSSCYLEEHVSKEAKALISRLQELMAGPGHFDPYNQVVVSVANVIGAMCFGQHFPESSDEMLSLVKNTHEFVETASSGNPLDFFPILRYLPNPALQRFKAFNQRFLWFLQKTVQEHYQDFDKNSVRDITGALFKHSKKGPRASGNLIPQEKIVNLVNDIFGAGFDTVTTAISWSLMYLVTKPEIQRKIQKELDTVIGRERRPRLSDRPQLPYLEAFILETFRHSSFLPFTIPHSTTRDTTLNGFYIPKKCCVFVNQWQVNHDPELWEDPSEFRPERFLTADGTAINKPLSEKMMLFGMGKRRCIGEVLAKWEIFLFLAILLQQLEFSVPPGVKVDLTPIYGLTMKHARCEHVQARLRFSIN
# [4] = target: T2, 11-beta-hydroxysteroid dehydrogenase type 2 (Homo sapiens) (UniProt P80365); experiment: Inhibition of human 11beta-HSD-2 at 10 uM
# T2 sequence (whole entry): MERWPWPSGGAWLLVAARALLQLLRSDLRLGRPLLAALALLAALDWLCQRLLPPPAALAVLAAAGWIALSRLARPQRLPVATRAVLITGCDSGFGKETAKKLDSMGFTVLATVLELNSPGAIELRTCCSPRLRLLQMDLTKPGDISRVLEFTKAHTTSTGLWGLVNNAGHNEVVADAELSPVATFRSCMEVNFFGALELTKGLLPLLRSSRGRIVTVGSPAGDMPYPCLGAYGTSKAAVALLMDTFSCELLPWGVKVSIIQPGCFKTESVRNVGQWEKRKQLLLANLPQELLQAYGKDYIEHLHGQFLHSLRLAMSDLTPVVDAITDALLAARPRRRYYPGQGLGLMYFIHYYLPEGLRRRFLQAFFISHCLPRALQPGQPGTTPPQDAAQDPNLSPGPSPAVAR
# [5] = target: 11-beta-hydroxysteroid dehydrogenase 1 (Mus musculus, UniProt P50172); experiment: Inhibition of mouse 11beta-HSD-1
# [6] = Cmax in mouse at 30 umol/kg; assay type: ADME, organism-based; parameters: dose 30 umol/kg; details: in vivo; procedure, shortened: as §1
# [7] = target: T3, Peroxisome proliferator-activated receptor alpha (Homo sapiens) (UniProt Q07869); experiment: Activation of PPARalpha up to 30 uM
# T3 sequence (whole entry): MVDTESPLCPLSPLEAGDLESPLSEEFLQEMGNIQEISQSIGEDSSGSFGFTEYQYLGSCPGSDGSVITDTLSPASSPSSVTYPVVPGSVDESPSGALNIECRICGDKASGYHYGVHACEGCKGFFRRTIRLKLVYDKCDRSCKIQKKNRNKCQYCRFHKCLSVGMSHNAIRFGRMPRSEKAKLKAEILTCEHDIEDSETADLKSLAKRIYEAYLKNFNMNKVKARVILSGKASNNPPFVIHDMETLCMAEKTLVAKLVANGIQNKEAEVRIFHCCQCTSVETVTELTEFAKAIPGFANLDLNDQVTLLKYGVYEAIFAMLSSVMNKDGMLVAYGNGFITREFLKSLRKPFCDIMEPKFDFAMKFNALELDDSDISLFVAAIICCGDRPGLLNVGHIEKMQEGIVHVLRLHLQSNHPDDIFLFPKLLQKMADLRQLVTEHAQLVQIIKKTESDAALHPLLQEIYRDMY
# Cytochrome P450 3A4 = Cytochrome P450 3A4 (Homo sapiens, UniProt P08684); experiment: Inhibition of CYP3A4; assay type: ADME
# Cytochrome P450 2D6 = Cytochrome P450 2D6 (Homo sapiens, UniProt P10635); experiment: Inhibition of CYP2D6; assay type: ADME
# [8] = Metabolic stability in human liver microsomes assessed as compound remaining after 10 mins; assay type: ADME, Microsome; details: liver microsomes, read-out: Stability
# [9] = target: 11-beta-hydroxysteroid dehydrogenase type 2 (Homo sapiens) (UniProt P80365); experiment: Inhibition of human 11beta-HSD-2
# [10] = target: T4, Peroxisome proliferator-activated receptor gamma (Homo sapiens) (UniProt P37231); experiment: Activation of PPARgamma up to 30 uM
# T4 sequence (whole entry): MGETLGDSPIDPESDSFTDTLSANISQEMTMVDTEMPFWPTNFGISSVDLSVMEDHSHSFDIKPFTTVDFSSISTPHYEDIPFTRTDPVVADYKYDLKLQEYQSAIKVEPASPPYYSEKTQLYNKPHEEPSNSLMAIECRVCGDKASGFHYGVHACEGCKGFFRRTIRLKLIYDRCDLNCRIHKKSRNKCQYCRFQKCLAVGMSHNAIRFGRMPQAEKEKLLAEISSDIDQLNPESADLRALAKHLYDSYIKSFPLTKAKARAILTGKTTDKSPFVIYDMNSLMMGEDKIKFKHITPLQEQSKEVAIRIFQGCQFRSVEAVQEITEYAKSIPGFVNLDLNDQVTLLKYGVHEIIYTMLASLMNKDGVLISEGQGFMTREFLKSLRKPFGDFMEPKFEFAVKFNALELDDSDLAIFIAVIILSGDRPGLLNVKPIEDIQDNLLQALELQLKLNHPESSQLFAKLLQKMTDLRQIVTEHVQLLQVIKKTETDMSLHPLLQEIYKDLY
# [11] = target: T5, Peroxisome proliferator-activated receptor delta (Homo sapiens) (UniProt Q03181); experiment: Activation of PPARdelta up to 30 uM
# T5 sequence (whole entry): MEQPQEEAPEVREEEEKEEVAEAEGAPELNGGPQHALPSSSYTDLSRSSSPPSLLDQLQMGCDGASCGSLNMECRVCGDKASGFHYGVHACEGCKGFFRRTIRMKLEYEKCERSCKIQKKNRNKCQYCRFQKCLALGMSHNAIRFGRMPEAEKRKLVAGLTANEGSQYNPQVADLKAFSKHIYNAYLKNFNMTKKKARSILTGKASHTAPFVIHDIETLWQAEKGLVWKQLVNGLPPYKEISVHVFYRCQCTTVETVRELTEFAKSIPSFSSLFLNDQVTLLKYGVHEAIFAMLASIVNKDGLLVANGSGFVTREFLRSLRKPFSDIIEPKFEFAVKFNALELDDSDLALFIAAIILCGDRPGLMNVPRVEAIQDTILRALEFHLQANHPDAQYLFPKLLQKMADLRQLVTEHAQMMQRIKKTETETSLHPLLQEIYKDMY
# [12] = target: T6, Nuclear receptor subfamily 1 group I member 2 (Homo sapiens, UniProt O75469); experiment: Transactivation of PXR
# T6 sequence (O75469 whole entry): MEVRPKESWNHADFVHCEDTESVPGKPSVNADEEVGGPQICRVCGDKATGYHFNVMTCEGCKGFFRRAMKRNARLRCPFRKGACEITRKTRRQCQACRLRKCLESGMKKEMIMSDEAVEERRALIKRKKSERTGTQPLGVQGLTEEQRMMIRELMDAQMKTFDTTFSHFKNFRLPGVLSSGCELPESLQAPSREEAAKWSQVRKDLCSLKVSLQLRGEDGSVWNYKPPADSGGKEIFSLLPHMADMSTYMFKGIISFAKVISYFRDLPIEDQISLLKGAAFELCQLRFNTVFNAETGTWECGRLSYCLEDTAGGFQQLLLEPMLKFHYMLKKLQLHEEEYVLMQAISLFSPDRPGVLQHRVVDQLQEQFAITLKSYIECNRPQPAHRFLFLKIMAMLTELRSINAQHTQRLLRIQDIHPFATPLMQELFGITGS
# Cytochrome P450 2C9 = Cytochrome P450 2C9 (Homo sapiens, UniProt P11712); experiment: Inhibition of CYP2C9; assay type: ADME
# Chain of Cytochrome P450 2C9 (P11712 whole entry): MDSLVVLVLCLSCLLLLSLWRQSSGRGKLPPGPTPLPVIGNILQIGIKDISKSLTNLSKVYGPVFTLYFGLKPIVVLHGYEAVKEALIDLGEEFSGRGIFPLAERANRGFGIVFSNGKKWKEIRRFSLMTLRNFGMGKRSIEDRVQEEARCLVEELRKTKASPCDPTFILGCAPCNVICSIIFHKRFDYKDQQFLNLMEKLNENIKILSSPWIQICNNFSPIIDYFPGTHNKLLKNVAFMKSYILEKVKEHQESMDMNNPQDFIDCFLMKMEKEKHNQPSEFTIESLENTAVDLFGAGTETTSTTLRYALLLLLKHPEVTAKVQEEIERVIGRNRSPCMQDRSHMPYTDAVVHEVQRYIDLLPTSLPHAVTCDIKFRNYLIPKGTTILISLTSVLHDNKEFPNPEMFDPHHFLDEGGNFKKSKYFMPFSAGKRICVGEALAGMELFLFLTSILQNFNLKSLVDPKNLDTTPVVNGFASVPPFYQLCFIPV
# Chain of Cytochrome P450 3A4 (P08684 whole entry): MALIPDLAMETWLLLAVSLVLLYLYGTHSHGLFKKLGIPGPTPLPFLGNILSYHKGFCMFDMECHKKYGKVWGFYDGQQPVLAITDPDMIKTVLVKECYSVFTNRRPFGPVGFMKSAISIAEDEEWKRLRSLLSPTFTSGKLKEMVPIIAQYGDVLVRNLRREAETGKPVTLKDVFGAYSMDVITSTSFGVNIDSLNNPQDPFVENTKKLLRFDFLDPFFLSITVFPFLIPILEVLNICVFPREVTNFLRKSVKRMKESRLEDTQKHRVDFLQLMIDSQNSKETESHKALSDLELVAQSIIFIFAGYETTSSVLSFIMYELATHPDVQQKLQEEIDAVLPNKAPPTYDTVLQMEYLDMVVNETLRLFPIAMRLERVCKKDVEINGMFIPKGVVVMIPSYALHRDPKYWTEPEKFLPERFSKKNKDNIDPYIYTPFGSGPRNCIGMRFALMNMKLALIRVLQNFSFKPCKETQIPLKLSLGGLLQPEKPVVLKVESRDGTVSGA
# Chain of Voltage-gated inwardly rectifying potassium channel KCNH2 (Q12809 whole entry): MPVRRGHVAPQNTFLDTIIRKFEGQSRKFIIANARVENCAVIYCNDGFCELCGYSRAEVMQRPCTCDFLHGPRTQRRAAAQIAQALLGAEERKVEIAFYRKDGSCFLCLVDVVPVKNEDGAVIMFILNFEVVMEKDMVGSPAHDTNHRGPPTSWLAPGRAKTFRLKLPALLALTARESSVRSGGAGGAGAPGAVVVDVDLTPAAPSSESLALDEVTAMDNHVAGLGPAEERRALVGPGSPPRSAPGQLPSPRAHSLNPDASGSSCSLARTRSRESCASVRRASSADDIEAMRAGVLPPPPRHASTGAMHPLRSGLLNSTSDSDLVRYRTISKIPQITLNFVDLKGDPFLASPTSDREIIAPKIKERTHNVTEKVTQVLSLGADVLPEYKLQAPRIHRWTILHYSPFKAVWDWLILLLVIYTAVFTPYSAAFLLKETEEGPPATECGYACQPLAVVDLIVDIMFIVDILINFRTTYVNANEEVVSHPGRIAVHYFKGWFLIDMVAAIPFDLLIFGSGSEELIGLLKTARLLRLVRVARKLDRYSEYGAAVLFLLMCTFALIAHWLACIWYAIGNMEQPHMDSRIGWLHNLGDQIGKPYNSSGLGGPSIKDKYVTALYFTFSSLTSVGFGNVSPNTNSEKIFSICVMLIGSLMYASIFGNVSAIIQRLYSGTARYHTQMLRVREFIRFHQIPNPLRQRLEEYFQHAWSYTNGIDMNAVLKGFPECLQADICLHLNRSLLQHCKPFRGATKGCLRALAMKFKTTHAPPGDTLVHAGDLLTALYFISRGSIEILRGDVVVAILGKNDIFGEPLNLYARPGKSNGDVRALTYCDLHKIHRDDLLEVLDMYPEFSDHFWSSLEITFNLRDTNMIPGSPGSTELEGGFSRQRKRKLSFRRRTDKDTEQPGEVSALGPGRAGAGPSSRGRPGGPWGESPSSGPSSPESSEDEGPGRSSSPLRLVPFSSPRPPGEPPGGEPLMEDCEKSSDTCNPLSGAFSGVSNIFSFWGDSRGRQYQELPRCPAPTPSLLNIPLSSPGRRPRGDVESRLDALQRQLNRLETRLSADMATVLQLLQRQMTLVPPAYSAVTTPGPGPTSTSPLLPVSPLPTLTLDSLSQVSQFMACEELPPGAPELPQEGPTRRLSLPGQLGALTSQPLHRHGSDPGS
# Chain of Cytochrome P450 2D6 (P10635 whole entry): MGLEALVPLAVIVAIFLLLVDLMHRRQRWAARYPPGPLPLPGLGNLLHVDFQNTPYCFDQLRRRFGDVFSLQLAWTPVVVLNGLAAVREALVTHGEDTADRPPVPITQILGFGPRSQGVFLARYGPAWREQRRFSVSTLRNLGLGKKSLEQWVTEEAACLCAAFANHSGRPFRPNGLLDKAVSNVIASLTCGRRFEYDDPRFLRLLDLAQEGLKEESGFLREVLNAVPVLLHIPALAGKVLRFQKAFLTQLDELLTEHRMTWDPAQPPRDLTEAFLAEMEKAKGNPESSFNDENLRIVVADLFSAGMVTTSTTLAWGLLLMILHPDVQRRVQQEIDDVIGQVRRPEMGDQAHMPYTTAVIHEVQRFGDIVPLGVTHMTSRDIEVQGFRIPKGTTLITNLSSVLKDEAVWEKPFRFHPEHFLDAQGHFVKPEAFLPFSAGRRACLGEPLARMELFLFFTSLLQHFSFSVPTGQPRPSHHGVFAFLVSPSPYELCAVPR
# Chain of 11-beta-hydroxysteroid dehydrogenase 1 (P50172 whole entry): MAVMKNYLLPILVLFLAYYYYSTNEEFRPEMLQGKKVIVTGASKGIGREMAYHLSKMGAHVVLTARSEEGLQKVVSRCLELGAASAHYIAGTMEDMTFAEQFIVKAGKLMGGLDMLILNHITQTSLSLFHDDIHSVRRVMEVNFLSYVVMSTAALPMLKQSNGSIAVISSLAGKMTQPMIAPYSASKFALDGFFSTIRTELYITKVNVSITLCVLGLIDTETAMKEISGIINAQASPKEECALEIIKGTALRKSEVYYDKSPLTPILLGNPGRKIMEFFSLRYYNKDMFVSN
# Chain of Cytochrome P450 2C19 (P33261 whole entry): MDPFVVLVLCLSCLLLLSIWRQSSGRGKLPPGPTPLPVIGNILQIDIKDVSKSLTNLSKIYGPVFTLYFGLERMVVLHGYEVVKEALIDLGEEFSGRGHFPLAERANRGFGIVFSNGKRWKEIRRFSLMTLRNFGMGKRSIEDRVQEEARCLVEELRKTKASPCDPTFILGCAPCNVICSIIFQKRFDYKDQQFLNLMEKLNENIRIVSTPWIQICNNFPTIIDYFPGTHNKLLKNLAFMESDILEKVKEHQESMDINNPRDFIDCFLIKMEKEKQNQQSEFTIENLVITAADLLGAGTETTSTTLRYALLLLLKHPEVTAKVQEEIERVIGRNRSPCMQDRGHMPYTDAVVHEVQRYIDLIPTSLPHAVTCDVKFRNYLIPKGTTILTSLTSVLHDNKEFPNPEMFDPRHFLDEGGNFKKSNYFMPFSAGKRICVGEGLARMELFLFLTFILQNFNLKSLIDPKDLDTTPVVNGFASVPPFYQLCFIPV
structure (smiles),measurement,setting,value
O=C(O)CC1(c2ccc(F)cc2)C2CC3CC(C2)CC1C3 (configuration not stated),inhibition (INH),[1],Active
same,AUC(0-t) at 8 h,[2],2 µM·h
same,inhibition (INH),Cytochrome P450 2C19,Active
same,remaining at 10 min,[3],48%
same,inhibition (INH),Cytochrome P450 1A2,Active
same,inhibition,[4],< 50%
same,IC50,[5],120 nM
same,Cmax,[6],480 nM
same,Activity,[7],inactive
same,inhibition (INH),Cytochrome P450 3A4,Active
same,inhibition (INH),Cytochrome P450 2D6,Active
same,remaining at 10 min,[8],78%
same,inhibition,[9],inactive
same,Activity,[10],inactive
same,Activity,[11],inactive
same,EC50,[12],> 50000 nM
same,inhibition (INH),Cytochrome P450 2C9,Active
